Experiment [1] concerns the target Tyrosine-protein kinase Lck (Homo sapiens) (UniProt P06239). Put plainly: Equilibrium constant for competitive binding to p56 lck SH2 domain by SPR after 1st run. Summed up:
(§1)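 Injected at 5 μL/min over streptavidin chip bearing biotinylated EPQpYEEIPIA (500 nM loading); 10 mM HCl regeneration. Plateau RU vs peptide fitted by nonlinear regression (eq 15) for KS, KC fixed from direct binding.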
A general note: In SPR one partner is held on a chip, and binding of the other changes the refractive index at the surface.

Experiment [2] shares this target. Put plainly: Equilibrium constant for competitive binding to p56 lck SH2 domain by SPR after 5th run. The method in brief: as §1
For experiment [3] the target is unchanged. Nature of the experiment: Equilibrium constant for competitive binding to p56 lck SH2 domain by SPR after 2nd run. Summed up: as §1
The target is the same in experiment [4]. Nature of the experiment: Equilibrium constant for competitive binding to p56 lck SH2 domain by SPR after 3rd run. Summed up:
as §1

The target is the same in experiment [5]. Put plainly: Equilibrium constant for competitive binding to p56 lck SH2 domain by SPR after 4th run. Summed up: as §1

SMILES strings stand for the structures.

Sequence of Tyrosine-protein kinase Lck (Homo sapiens) (P06239 2-509 limits assumed): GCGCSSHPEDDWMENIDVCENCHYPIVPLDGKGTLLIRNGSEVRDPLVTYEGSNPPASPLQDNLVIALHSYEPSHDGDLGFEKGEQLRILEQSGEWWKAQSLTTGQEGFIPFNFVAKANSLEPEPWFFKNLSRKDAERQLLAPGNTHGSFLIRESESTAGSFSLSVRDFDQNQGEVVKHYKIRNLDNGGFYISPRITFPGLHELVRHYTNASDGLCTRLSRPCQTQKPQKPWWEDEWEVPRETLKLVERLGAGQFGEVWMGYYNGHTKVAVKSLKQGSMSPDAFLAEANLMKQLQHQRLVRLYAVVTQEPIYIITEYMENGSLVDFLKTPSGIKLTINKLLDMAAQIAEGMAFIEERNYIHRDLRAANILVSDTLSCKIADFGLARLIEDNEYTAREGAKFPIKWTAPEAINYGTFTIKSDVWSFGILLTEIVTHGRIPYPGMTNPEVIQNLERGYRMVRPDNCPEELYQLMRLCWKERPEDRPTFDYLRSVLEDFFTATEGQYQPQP

On to `CC[C@H](C)[C@H](NC(=O)CNC(=O)[C@H](CCC(=O)O)NC(=O)[C@H](Cc1ccc(OP(=O)(O)O)cc1)NC(=O)[C@H](CCC(N)=O)NC(=O)CNC(=O)[C@@H](N)CCC(=O)O)C(=O)N1CCC[C@@H]1C(=O)O`, for which the Ks in experiment [1] was 171 nM; in experiment [2], 0.536 µM; in experiment [3], 167 nM; in experiment [4], 242 nM; in experiment [5], 261 nM.
Turning to `NC(=O)CC[C@H](NC(=O)CNC(=O)[C@@H](N)CCC(=O)O)C(=O)N[C@@H](Cc1ccc(OP(=O)(O)O)cc1)C(=O)N[C@@H](CCC(=O)O)C(=O)N[C@@H](CCC(=O)O)C(=O)NCC(=O)N1CCC[C@@H]1C(=O)O`, the Ks in experiment [1] is 833 nM; in experiment [2] it was 2.16 µM; in experiment [3], 916 nM; in experiment [4] it was 908 nM; in experiment [5] it was 938 nM.
Turning to `CC[C@H](C)[C@H](NC(=O)[C@H](CCC(=O)O)NC(=O)[C@H](CCC(=O)O)NC(=O)[C@H](Cc1ccc(OP(=O)(O)O)cc1)NC(=O)[C@H](CCC(N)=O)NC(=O)CNC(=O)[C@@H](N)CCC(=O)O)C(=O)N1CCC[C@@H]1C(=O)O`, the Ks in experiment [1] is 14.4 nM; in experiment [3], 22.8 nM; in experiment [4], 26.9 nM; in experiment [5], 27.8 nM.
Take `CC[C@H](C)[C@H](NC(=O)[C@H](CCC(=O)O)NC(=O)CNC(=O)[C@H](Cc1ccc(OP(=O)(O)O)cc1)NC(=O)CNC(=O)[C@H](CCC(N)=O)NC(=O)[C@@H](N)CCC(=O)O)C(=O)N1CCC[C@@H]1C(=O)O`: the Ks in experiment [1] stood at 1320 nM; in experiment [2], 2.85 µM; in experiment [3], 982 nM; in experiment [4] it was 1220 nM; in experiment [5], 1250 nM.

The values above are taken from ChEMBL document CHEMBL1128297, “Determination of receptor-ligand kinetic and equilibrium binding constants using surface plasmon resonance: application to the lck SH2 domain and phosphotyrosyl peptides” (J Med Chem, 1995).
